Measured values gathered from unrelated publications.
Compare with care: the assays were run in different laboratories. pIC50: −log10 of the molar value.
Cell line: DU-145
Observed: cell growth or viability

With `CC(C)n1cc(C(c2ccc(/C=C/C(=O)O)s2)c2cn(C(C)C)c3ccccc23)c2ccccc21` the pIC50 was 4.28 (MTT; 48 h).
With `COc1cccc2c1C(=O)c1c(O)c3c(c(O)c1C2=O)C[C@@](O)(C(=O)CO)C[C@@H]3O[C@H]1C[C@H](N)[C@H](O)[C@H](C)O1` the pIC50 was 7.02 (resazurin; 72 h).
`Cc1ccc2[nH]cc(C(c3ccc(/C=C/C(=O)O)s3)c3c[nH]c4ccc(C)cc34)c2c1` has a pIC50 of under 4.00 (MTT; 48 h).
`Cc1ccc(S(=O)(=O)N(C)CC(=O)N(Cc2ccc(C3CCCCC3)cc2)c2ccc(C(=O)O)c(O)c2)cc1` has a pIC50 of 4.43.
`COc1cc(OC)cc([C@H]2C[C@@H](C)OC(=O)c3cc4ccccn4c32)c1` (racemic) has a pIC50 of 4.28 (resazurin; 72 h).
The pIC50 of `CC(C)C(=O)Nc1ccc([N+](=O)[O-])c(C(F)(F)F)c1` is reported as under 4.30 (CCK-8; 48 h).
The pIC50 of `C[C@@H]1C[C@@H](c2cccc(Cl)c2)c2c(cc3ccccn23)C(=O)O1` (racemic) is reported as under 4.00 (resazurin; 72 h).
With `O=C(O)/C=C/c1cccc(C(c2c[nH]c3ccccc23)c2c[nH]c3ccccc23)c1` the pIC50 was under 4.00 (MTT; 48 h).
The pIC50 of `COC1=CC(=O)N(C(=O)[C@@H](CCC(Cl)(Cl)Cl)NC(=O)C(C)(C)C)[C@@H]1CCC(Cl)Cl` is reported as under 4.46 (resazurin; 72 h).
The pIC50 of `Cc1cccc2c(C(c3ccc(/C=C/C(=O)O)s3)c3c[nH]c4c(C)cccc34)c[nH]c12` is reported as 4.19 (MTT; 48 h).
For `O=C1NC(c2ccccc2)(c2ccccc2)C(=O)N1Cc1cn(-c2c3ccccc3nc3ccccc23)nn1`, the pIC50 was 4.10 (MTT).
The pIC50 of `COc1cc(C2Oc3cc([C@H]4Oc5cc(O)cc(O)c5C(=O)[C@@H]4O)ccc3OC2CO)ccc1O` (stereo partly shown) is reported as 4.66 (CCK-8; 72 h).
For `COc1cc([C@@H]2C[C@@H](C)OC(=O)c3cc4ccccn4c32)cc(OC)c1OC` (racemic), the pIC50 was under 4.00 (resazurin; 72 h).
For `Cn1cc(C(c2ccc(C(=O)O)cc2)c2cn(C)c3ccccc23)c2ccccc21`, the pIC50 was under 4.00 (MTT; 48 h).
The pIC50 of `C[C@@H]1C[C@@H](c2ccc3c(c2)OCO3)c2c(cc3ccccn23)C(=O)O1` (racemic) is reported as 4.45 (resazurin; 72 h).
The pIC50 of `O=C(O)/C=C/c1ccc(C(c2c[nH]c3ccccc23)c2c[nH]c3ccccc23)s1` is reported as 4.05 (MTT; 48 h).
`c1csc([I+]c2cccs2)c1` has a pIC50 of about 5.46 (trypan blue; 48 h).
The pIC50 of `CC(C)C[C@H](NC(=O)[C@H](Cc1ccccc1)NC(=O)c1cnccn1)B(O)O` is reported as 7.77 (ATP luminescence).
`C[C@@H]1C[C@@H](c2cccc(F)c2)c2c(cc3ccccn23)C(=O)O1` (racemic) has a pIC50 of under 4.00 (resazurin; 72 h).
With `FC(F)(F)c1ccc(C(c2c[nH]c3ccccc23)c2c[nH]c3ccccc23)cc1` the pIC50 was 4.33 (MTT; 48 h).
For `C[C@@H]1C[C@@H](c2ccc(Br)cc2)c2c(cc3ccccn23)C(=O)O1` (racemic), the pIC50 was 4.33 (resazurin; 72 h).
For `COc1cccc2c1C(=O)c1c(O)c3c(c(O)c1C2=O)C[C@@](O)(C(=O)CO)C[C@@H]3O[C@H]1C[C@H](N)[C@H](O)[C@H](C)O1`, the pIC50 was 7.52 (WST-1; 72 h).
